Data taken from ChEMBL document CHEMBL4257442, “An insight into tetrahydro-β-carboline-tetrazole hybrids: synthesis and bioevaluation as potent antileishmanial agents” (Medchemcomm, 2017).

Assays:
Leishmania donovani [1] = experiment: Antileishmanial activity against Leishmania donovani MHOM/IN/80/Dd8 amastigotes harboring luciferase reporter gene infected in mouse J774A.1 cells after 72 hrs by Steady-Glo luminescence assay; format: functional, organism-based; settings: MHOM/IN/80/Dd8, J774.A1, 72 h
Method in brief: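 Intracellular L. donovani amastigotes in murine macrophages, with firefly luciferase reporter expression. IC50 is the concentration giving 50% inhibition of parasite growth. Values are the average of three independent assays, given as average ± standard error.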

Leishmania donovani [2] = experiment: Antileishmanial activity against Leishmania donovani MHOM/IN/80/Dd8 promastigotes harboring luciferase reporter gene after 72 hrs by Steady-Glo luminescence assay; format: functional, organism-based; settings: MHOM/IN/80/Dd8, 72 h
Method in brief: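 Extracellular promastigotes of the L. donovani WHO reference strain MHOM/IN/80/Dd8. IC50 is the concentration giving 50% inhibition of parasite growth. Values are the average of three independent assays, given as average ± standard error.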

[3] = Cytotoxicity against mouse J774A.1 cells after 2 hrs by MTT assay; format: cell-based, J774.A1
Method in brief: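 Mouse macrophage J-774A.1 cells obtained from NCCS, Pune, were used for the in vitro cytotoxicity assay. CC50 is the average of three independent assays, expressed as average ± standard error.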

[4] = Selectivity index, ratio of CC50 for mouse J774A.1 cells to IC50 for Leishmania donovani MHOM/IN/80/Dd8 amastigote forms infected in mouse J774A.1 cells; format: toxicity, cell-based; settings: read-out: Ratio CC50/IC50
Method in brief: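 SI was calculated as the cytotoxicity CC50 in J-774A.1 cells divided by the anti-amastigote IC50. The amastigote assay used murine macrophages expressing a firefly luciferase reporter, infected with intracellular L. donovani. Each IC50 and CC50 is the average of three independent assays.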

[5] = Cmax in golden Syrian hamster at 50 mg/kg, po measured up to 24 hrs by LC-MS/MS analysis; format: ADME, organism-based, Mesocricetus auratus; design: dose 50 mg/kg, route oral; settings: in vivo
Method in brief: (§1)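 Single oral 50 mg kg–1 dose given to golden Syrian hamsters (n = 5). Compound quantified in serum over time up to 24 h by validated LC-MS/MS with electrospray ionization. Parameters came from non-compartmental analysis of the mean serum concentration–time profile and are reported as mean ± SEM of five animals.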

Leishmania donovani [6] = experiment: (§2) Antileishmanial activity against Leishmania donovani MHOM/IN/80/Dd8 amastigotes infected in golden hamsters assessed as inhibition of splenic parasite burden at 50 mg/kg, ip for 5 consecutive days initiated after 2 days of biopsy and measured on day 28 post last dose by Giemsa staining-based assay relative to control; format: functional; settings: MHOM/IN/80/Dd8, ip
Method in brief: (§3)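 Golden hamster model infected with L. donovani. Treatment was 50 mg kg–1 given intraperitoneally for 5 consecutive days. Read-out was % inhibition of splenic parasite burden.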

[7] = Tmax in golden Syrian hamster at 50 mg/kg, po measured up to 24 hrs by LC-MS/MS analysis; format: ADME, organism-based, Mesocricetus auratus; settings: in vivo; method in brief: as §1
Leishmania donovani [8] = experiment: as §2, with “7” for “28”; format: functional; settings: MHOM/IN/80/Dd8, ip; method in brief: as §3
[9] = MRT in golden Syrian hamster at 50 mg/kg, po measured up to 24 hrs by LC-MS/MS analysis; format: ADME, organism-based, Mesocricetus auratus; settings: in vivo; method in brief: as §1
Leishmania donovani [10] = experiment: as §2, with “100” for “50”, “po” for “ip”, “7” for “28”; format: functional; settings: MHOM/IN/80/Dd8, po
Leishmania donovani [11] = experiment: as §2, with “100” for “50”, “po” for “ip”; format: functional; settings: MHOM/IN/80/Dd8, po
[12] = Apparent oral volume of distribution in golden Syrian hamster at 50 mg/kg measured up to 24 hrs by LC-MS/MS analysis; format: ADME, organism-based, Mesocricetus auratus; settings: in vivo; method in brief: as §1
[13] = Apparent oral clearance in golden Syrian hamster at 50 mg/kg measured up to 24 hrs by LC-MS/MS analysis; format: ADME, organism-based, Mesocricetus auratus; settings: in vivo; method in brief: as §1
[14] = AUClast in golden Syrian hamster at 50 mg/kg, po measured up to 24 hrs by LC-MS/MS analysis; format: ADME, organism-based, Mesocricetus auratus; design: time < 24 hr, dose 50 mg/kg, route oral; settings: in vivo; method in brief: as §1
Leishmania donovani [15] = experiment: as §2, with “30” for “50”, “po” for “ip”, “7” for “28”; format: functional; settings: MHOM/IN/80/Dd8, po

| Structure (SMILES) | IC50 (Leishmania donovani [1]) | IC50 (Leishmania donovani [2]) | CC50 at 2 h [3] | selectivity ratio [4] | also measured |
| --- | --- | --- | --- | --- | --- |
| COc1ccc(C(c2nnnn2C2CCCCC2)N2CCc3c([nH]c4ccccc34)C2)cc1 (configuration not stated) | ≥ 50 µM | 20.4 µM | – | – | – |
| COc1ccc(C(c2nnnn2C(C)(C)C)N2CCc3c([nH]c4ccccc34)C2)cc1OC (configuration not stated) | 16 µM | 5.71 µM | 138 µM | 8 | – |
| O=[N+]([O-])c1ccc(C(c2nnnn2C2CCCCC2)N2CCc3c([nH]c4ccccc34)C2)cc1 (configuration not stated) | ≥ 50 µM | 31 µM | – | – | – |
| Clc1ccccc1C(c1nnnn1C1CCCCC1)N1CCc2c([nH]c3ccccc23)C1 (configuration not stated) | ≥ 50 µM | ≥ 100 µM | – | – | – |
| COc1ccc(C(c2nnnn2C2CCCCC2)N2CCc3c([nH]c4ccccc34)C2)cc1OC (configuration not stated) | 3.31 µM | 1.2 µM | 41.9 µM | 13 | – |
| COc1cc(C(c2nnnn2C2CCCCC2)N2CCc3c([nH]c4ccccc34)C2)cc(OC)c1OC (configuration not stated) | 1.57 µM | 2.81 µM | 36 µM | 23 | Cmax [5]: 76.2 to 83.5 ng/mL; inhibition in vivo at 50 mg/kg (Leishmania donovani [6]): 88.9%; Tmax [7]: 1.6 to 8 h; inhibition in vivo at 50 mg/kg (Leishmania donovani [8]): 75%; MRT [9]: 10.2 h; inhibition in vivo at 100 mg/kg (Leishmania donovani [10]): 50.9%; inhibition in vivo at 100 mg/kg (Leishmania donovani [11]): 77.5%; Vd/F [12]: 652 L/kg; CL/F [13]: 720 mL/min/kg; AUC(0-t) at 24 h [14]: 844 ng·h/mL |
| CC(C)(C)n1nnnc1C(c1ccc([N+](=O)[O-])cc1)N1CCc2c([nH]c3ccccc23)C1 (configuration not stated) | 3.78 µM | 0.59 µM | 140 µM | 37 | inhibition in vivo at 50 mg/kg (Leishmania donovani [6]): 19.6%; inhibition in vivo at 50 mg/kg (Leishmania donovani [8]): 20.4% |
| CC(C)(C)n1nnnc1C(c1cccc([N+](=O)[O-])c1)N1CCc2c([nH]c3ccccc23)C1 (configuration not stated) | 3.86 µM | 4.91 µM | 150 µM | 39 | inhibition in vivo at 50 mg/kg (Leishmania donovani [6]): 2.92%; inhibition in vivo at 50 mg/kg (Leishmania donovani [8]): 4.83% |
| CCCCCCCCCCCCCCCCOP(=O)([O-])OCC[N+](C)(C)C [MILTEFOSINE] | – | – | 12.4 µM | 1.48 | inhibition in vivo at 30 mg/kg (Leishmania donovani [15]): 98.1% |
| N#Cc1ccc(C(c2nnnn2C2CCCCC2)N2CCc3c([nH]c4ccccc34)C2)cc1 (configuration not stated) | ≥ 50 µM | ≥ 100 µM | – | – | – |
| CC(C)(C)n1nnnc1C(c1ccccc1)N1CCc2c([nH]c3ccccc23)C1 (configuration not stated) | 5.41 µM | 4.07 µM | 146 µM | 27 | inhibition in vivo at 50 mg/kg (Leishmania donovani [6]): 3.79%; inhibition in vivo at 50 mg/kg (Leishmania donovani [8]): 4.05% |
| Brc1ccc(C(c2nnnn2C2CCCCC2)N2CCc3c([nH]c4ccccc34)C2)cc1 (configuration not stated) | ≥ 50 µM | 16.5 µM | – | – | – |
| CC(C)(C)n1nnnc1C(c1ccc(F)cc1)N1CCc2c([nH]c3ccccc23)C1 (configuration not stated) | 17.5 µM | 2.71 µM | 48.8 µM | 3 | – |
| Clc1ccc(C(c2nnnn2C2CCCCC2)N2CCc3c([nH]c4ccccc34)C2)cc1 (configuration not stated) | 2.08 µM | 2.89 µM | 35.5 µM | 17 | – |
| COc1cc(C(c2nnnn2C(C)(C)C)N2CCc3c([nH]c4ccccc34)C2)cc(OC)c1OC (configuration not stated) | ≥ 50 µM | 23.5 µM | – | – | – |
| CC(C)(C)n1nnnc1C(c1ccc(Cl)cc1)N1CCc2c([nH]c3ccccc23)C1 (configuration not stated) | 14.2 µM | 3.45 µM | 37 µM | 2 | – |
| CC(C)(C)n1nnnc1C(c1ccc(Br)cc1)N1CCc2c([nH]c3ccccc23)C1 (configuration not stated) | 3.77 µM | 1.58 µM | 144 µM | 38 | inhibition in vivo at 50 mg/kg (Leishmania donovani [6]): 53.1%; inhibition in vivo at 50 mg/kg (Leishmania donovani [8]): 33.7% |
| CC(C)(C)n1nnnc1C(c1ccc(C#N)cc1)N1CCc2c([nH]c3ccccc23)C1 (configuration not stated) | 16.4 µM | 2.82 µM | 150 µM | 9 | – |
| Fc1ccc(C(c2nnnn2C2CCCCC2)N2CCc3c([nH]c4ccccc34)C2)cc1 (configuration not stated) | ≥ 25 µM | 14.5 µM | – | – | – |
| CC(C)c1ccc(C(c2nnnn2C(C)(C)C)N2CCc3c([nH]c4ccccc34)C2)cc1 (configuration not stated) | 17.6 µM | 3.56 µM | 130 µM | 7 | – |
| COc1ccc(C(c2nnnn2C(C)(C)C)N2CCc3c([nH]c4ccccc34)C2)cc1 (configuration not stated) | 4.32 µM | 1.14 µM | 42 µM | 10 | – |
